In ChEMBL document CHEMBL2346557 (Bioorg Med Chem, 2013):
≈ marks a conversion by molar mass, not a printed value. Calls of active or inactive are those of the source. No cut-off for these calls is given here.

Tests used:
Cytochrome P450 3A4 [1] = molecular target: T1, Cytochrome P450 3A4 (Homo sapiens, UniProt P08684); assay: Induction of CYP3A4 in human hepatocytes; format: ADME, cell-based, Hepatocyte
Method in brief: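 Cryopreserved hepatocytes from 3 human donors were cultured on collagen for 3 days, then dosed daily in fresh medium with 1, 10 or 100 μM compound, vehicle, or rifampin as positive control. CYP3A4 activity was read 24 h after the last dose using testosterone as probe substrate, analysed by LC/MS/MS. Induction is expressed as % of positive control; >40% in any donor counts as a potential inducer.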

Salmonella typhimurium = assay: Genotoxicity in Salmonella typhimurium by Ames test; format: toxicity, organism-based; details: salmonella enterica subsp. enterica serovar typhimurium
Cytochrome P450 3A4 [2] = molecular target: T1, Cytochrome P450 3A4; assay: Inhibition of CYP3A4 (unknown origin); format: ADME
Cytochrome P450 2C9 = Cytochrome P450 2C9 (Homo sapiens, UniProt P11712); assay: Inhibition of CYP2C9 (unknown origin); format: ADME
[3] = Solubility of the compound; format: physicochemical
[4] = Volume of distribution at steady state in beagle dog at 10 mg/kg, iv; format: ADME, organism-based, Canis lupus familiaris; design: dose 10 mg/kg, route intravenous; details: in vivo, read-out: Vdss
Rattus norvegicus = assay: Oral bioavailability in Sprague-Dawley rat at 50 mg/kg; format: ADME, organism-based; details: in vivo
Method in brief: (§1)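 Sprague–Dawley rats (n = 3) were dosed orally with an emulsion in 30% Labrafil. Blood was sampled from 0 to 24 h (0, 5, 15, 30 min; 1, 2, 4, 8, 24 h). Bioavailability was derived against the IV arm.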

[5] = Tmax in beagle dog at 30 mg/kg, po; format: ADME, organism-based, Canis lupus familiaris; design: dose 30 mg/kg, route oral; details: in vivo
Method in brief: (§2)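 Beagles (n = 3) were given an oral emulsion in 30% Labrafil. Blood was collected at 0, 5, 15 and 30 min and at 1, 2, 4, 8 and 24 h. Bioavailability was derived relative to IV dosing.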

Canis familiaris [6] = assay: Total unbound Cmax in beagle dog at 30 mg/kg, po; format: ADME, organism-based, Canis lupus familiaris; design: dose 30 mg/kg, route oral; details: in vivo; method in brief: as §2
[7] = Clearance in beagle dog at 10 mg/kg, iv; format: ADME, organism-based, Canis lupus familiaris; design: dose 10 mg/kg, route intravenous; details: in vivo
Canis familiaris [8] = assay: Total unbound AUC (0 to infinity) in beagle dog at 10 mg/kg, iv; format: ADME, organism-based, Canis lupus familiaris; design: dose 10 mg/kg, route intravenous; details: in vivo
[9] = Terminal half life in Sprague-Dawley rat at 50 mg/kg, po; format: ADME, organism-based; design: dose 50 mg/kg, route oral; details: in vivo, read-out: beta t1/2 (converted); method in brief: as §1
[10] = Metabolic stability in mouse liver microsomes assessed as compound remaining at 2 uM measured at 1 hr; format: ADME, Microsome; details: read-out: Stability
Method in brief: (§3)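 Liver microsomes (human, or male monkey, dog, rat or mouse) at 0.5 mg/mL final with 2 µM compound, 5 mM MgCl2 and 5 mM PBS. The reaction was started with 1 mM NADPH and run at 37 °C. Verapamil was the positive control; water replaced NADPH in the negative control. Read-out was percent parent remaining at 1 h.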

[11] = Metabolic stability in dog liver microsomes assessed as compound remaining at 2 uM measured at 1 hr; format: ADME, Canis lupus familiaris, Microsome; details: read-out: Stability; method in brief: as §3
[12] = Metabolic stability in human liver microsomes assessed as compound remaining at 2 uM measured at 1 hr; format: ADME, Microsome; details: read-out: Stability; method in brief: as §3
[13] = AUClast in CD1 mouse at 50 mg/kg, po; format: ADME, organism-based; design: time 0 - last, dose 50 mg/kg, route oral; details: plasma
Method in brief: (§4)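 CD1 mice (n = 3 per compound) were dosed orally at 50 mg/kg as an aqueous emulsion in 30% Labrafil. Blood was drawn at 0, 5, 15 and 30 min and 1, 2, 4, 8 and 24 h. Bioavailability and other parameters were calculated from the plasma profiles and compared against the intravenous arm.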

Mus musculus [14] = assay: Total unbound Cmax in CD1 mouse at 50 mg/kg, po; format: ADME, organism-based; design: dose 50 mg/kg, route oral; details: in vivo
Mus musculus [15] = assay: Total unbound Cmax in CD1 mouse at 10 mg/kg, iv; format: ADME, organism-based; design: dose 10 mg/kg, route intravenous; details: in vivo
[16] = Tmax in CD1 mouse at 50 mg/kg, po; format: ADME, organism-based; design: dose 50 mg/kg, route oral; details: in vivo; method in brief: as §4
[17] = Tmax in CD1 mouse at 10 mg/kg, iv; format: ADME, organism-based; design: dose 10 mg/kg, route intravenous; details: in vivo
Method in brief: (§5)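 CD1 mice (n = 3 per compound) given 10 mg/kg as a single tail-vein injection in a pH 7.0 solution of 10% ethanol plus PEG400 (some compounds also with 10% DMSO). Blood was sampled at 0, 5, 15 and 30 min and 1, 2, 4, 8 and 24 h. Parameters were derived from the plasma concentration–time profiles.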

[18] = molecular target: T2, Glucocorticoid receptor (Homo sapiens) (UniProt P04150); assay: Transactivation of glucocorticoid receptor in HEK293 cells co-transfected with GRE assessed as induction of GRE-dependent gene expression at 100 ug/ml after 6 hrs by luciferase reporter gene assay; format: cell-based
T2 sequence (whole entry): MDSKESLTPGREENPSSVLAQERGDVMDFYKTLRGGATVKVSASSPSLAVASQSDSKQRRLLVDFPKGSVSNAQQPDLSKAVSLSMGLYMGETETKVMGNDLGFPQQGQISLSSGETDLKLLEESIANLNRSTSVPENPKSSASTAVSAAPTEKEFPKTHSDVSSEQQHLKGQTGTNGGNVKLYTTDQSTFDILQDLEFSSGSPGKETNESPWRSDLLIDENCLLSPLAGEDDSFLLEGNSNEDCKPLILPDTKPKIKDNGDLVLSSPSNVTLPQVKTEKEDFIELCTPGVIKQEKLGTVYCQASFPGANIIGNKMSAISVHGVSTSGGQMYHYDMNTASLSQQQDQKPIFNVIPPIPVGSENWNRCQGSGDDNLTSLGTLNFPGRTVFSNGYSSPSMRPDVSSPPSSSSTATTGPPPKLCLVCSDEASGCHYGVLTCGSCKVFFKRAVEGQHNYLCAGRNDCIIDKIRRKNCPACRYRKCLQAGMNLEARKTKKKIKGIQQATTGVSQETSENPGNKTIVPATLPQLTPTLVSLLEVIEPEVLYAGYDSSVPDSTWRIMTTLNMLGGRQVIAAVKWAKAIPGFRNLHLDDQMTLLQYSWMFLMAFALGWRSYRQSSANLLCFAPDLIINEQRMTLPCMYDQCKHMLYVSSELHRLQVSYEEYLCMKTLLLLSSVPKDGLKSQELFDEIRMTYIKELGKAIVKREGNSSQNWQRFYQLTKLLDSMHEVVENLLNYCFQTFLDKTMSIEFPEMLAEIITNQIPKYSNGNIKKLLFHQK
Method in brief: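 HEK-293 cells stably transfected with a GRE-driven luciferase reporter were exposed to drug at 0.01–100 μg/ml for 6 h. Cells were washed with PBS and lysed, and luciferase activity was measured by luminometer.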

[19] = Mean residence time in CD1 mouse at 10 mg/kg, iv; format: ADME, organism-based; design: dose 10 mg/kg, route intravenous; details: in vivo; method in brief: as §5

T1 sequence (P08684 whole entry): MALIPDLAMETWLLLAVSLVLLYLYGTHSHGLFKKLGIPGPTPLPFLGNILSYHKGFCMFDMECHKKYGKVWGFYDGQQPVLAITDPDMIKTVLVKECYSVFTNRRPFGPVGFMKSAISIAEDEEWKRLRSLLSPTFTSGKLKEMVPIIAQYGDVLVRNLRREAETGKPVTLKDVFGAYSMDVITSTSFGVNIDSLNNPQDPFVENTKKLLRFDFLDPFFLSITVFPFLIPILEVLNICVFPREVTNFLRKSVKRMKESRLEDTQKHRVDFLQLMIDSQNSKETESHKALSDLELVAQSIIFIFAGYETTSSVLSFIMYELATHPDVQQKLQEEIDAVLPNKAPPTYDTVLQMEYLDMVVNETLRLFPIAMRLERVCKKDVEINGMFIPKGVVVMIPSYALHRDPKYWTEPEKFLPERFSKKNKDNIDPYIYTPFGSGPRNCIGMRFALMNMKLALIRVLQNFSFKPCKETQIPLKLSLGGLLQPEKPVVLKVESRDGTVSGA
Chain of Cytochrome P450 2C9 (P11712 whole entry): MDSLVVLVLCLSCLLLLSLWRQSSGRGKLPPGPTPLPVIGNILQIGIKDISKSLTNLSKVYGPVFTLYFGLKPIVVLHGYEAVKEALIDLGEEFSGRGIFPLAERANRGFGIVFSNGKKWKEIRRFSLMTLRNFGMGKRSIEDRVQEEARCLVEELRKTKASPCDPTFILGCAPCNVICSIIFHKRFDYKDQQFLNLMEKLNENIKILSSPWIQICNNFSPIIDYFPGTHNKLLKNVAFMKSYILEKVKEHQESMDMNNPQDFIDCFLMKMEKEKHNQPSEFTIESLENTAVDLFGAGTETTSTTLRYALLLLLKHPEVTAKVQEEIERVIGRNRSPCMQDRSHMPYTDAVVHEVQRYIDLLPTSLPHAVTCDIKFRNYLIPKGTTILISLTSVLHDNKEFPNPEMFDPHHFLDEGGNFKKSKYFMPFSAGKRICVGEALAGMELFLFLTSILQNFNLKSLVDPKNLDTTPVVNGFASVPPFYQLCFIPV

C[C@@H]1C[C@H]2[C@@H]3CCC4=CC(=O)C=C[C@]4(C)C3=CC[C@]2(C)[C@@]1(O)C(=O)CO [VAMOROLONE]
Activity (Cytochrome P450 3A4 [1]): 24%
Activity (Salmonella typhimurium): Non-toxic
IC50 (Cytochrome P450 3A4 [2]): > 50 µM
IC50 (Cytochrome P450 2C9): > 50 µM
solubility [3]: 187 µM (≈ 66.7 µg/mL)
Vd [4]: 1.93 L/kg
F (Rattus norvegicus): 47.8%
Tmax [5]: 6 h
fCmax (Canis familiaris [6]): 814 ng/mL
clearance [7]: 24.7 mL/min/kg
fAUC (Canis familiaris [8]): 6791 ng·h/mL
half-life [9]: 2.29 h
remaining at 1 h, 2 µM [10]: 88.8%
remaining at 1 h, 2 µM [11]: 92.5%
remaining at 1 h, 2 µM [12]: 82%
AUC(0-t) [13]: 32900 ng·h/mL
fCmax (Mus musculus [14]): 6787 ng/mL
fCmax (Mus musculus [15]): 11167 ng/mL
Tmax [16]: 2 h
Tmax [17]: 5 min
Activity [18]: inactive
MRT [19]: 0.667 h
